Measurements from different studies.
Matrix: plasma

SMILES | test system | conditions | AUC(0-t)
CC1(C)CC[C@]2(NC(=O)C(C)(F)F)CC[C@]3(C)[C@H](C(=O)C=C4[C@@]5(C)C=C(C#N)C(=O)C(C)(C)[C@@H]5CC[C@]43C)[C@@H]2C1 | human | oral, 150 mg, single dose | 1730 ng·h/mL
CC(=O)N(C)[C@H]1CCN(C(=O)c2cnc3c(c2)C[C@](C)(c2ccc(F)cc2)N3)C1 | male human | oral, 15 mg, multiple doses, once daily | 1.88 µM·h
COc1ccc(-c2c(Nc3ccccn3)[nH]c3c(C4=CCCCC4)c(-c4ccccc4)nn3c2=O)cc1 | human | oral, 100 mg once daily, multiple doses, steady state, patients | 66300 ng·h/mL
OC[C@H]1O[C@@H](c2cc(Cc3ccc(C4CC4)cc3)c(Cl)c3c2CCO3)[C@H](O)[C@@H](O)[C@@H]1O | human | oral, 0.3 mg, single dose, fed | 24.6 ng·h/mL
COc1ccc2c(c1)CN(C(=O)CCN1CCC(Cc3ccccc3)CC1)CC[S@@+]2[O-] | male human | intravenous, 0.4 mg/kg, healthy volunteers | 2410 ng·h/mL
CC(=O)O[C@H]1C(=O)[C@@]2(C)[C@H]([C@H](OC(=O)c3ccccc3)[C@]3(O)C[C@H](OC(=O)[C@H](O)[C@@H](NC(=O)c4ccccc4)c4ccccc4)C(C)=C1C3(C)C)[C@]1(OC(C)=O)CO[C@@H]1C[C@@H]2O | human | intravenous, 60 mg/m² | 2.1 µM·h
CC(C)n1c(C2CCNCC2)nc2c([N+](=O)[O-])c(Br)c(Br)cc21 | human | oral, 25 mg, patients | 152 ng·h/mL
C[C@@H](Oc1ccc(S(C)(=O)=O)cc1C(=O)N1C[C@@H]2C[C@]2(c2cc(C(F)(F)F)on2)C1)C(F)(F)F | human | oral, 10 mg, single dose, fasted | 1.61 µM·h
